The target of one assay is Vanilloid receptor (Rattus norvegicus, UniProt Q9ERZ8+Q9WUD2+O35433). Description: Compound tested in vitro for [Ca2+] influx into neonatal rat dorsal root ganglia (DRG). Format: functional.
Assay [1] concerns Mus musculus. The experiment in a line: In vivo tail-flick latency after subcutaneous administration in mouse as an evaluation of antinociceptive potency. Format: functional. As to conditions: sc.
Assay [2] deals with Mus musculus. Description: In vivo tail-flick latency after peroral administration in mouse as an evaluation of antinociceptive potency. Format: functional. Conditions: po. In general terms: In hot-plate and tail-flick tests a longer latency is read as antinociception.
In assay [3] the test system is Cavia porcellus. The experiment in a line: Threshold dose required to cause increase in airway opening pressure […] of guinea pig after intravenous administration.
Assay [4] deals with Mus musculus. The experiment in a line: Compound tested for in vivo writhing antinociceptive assay in mouse after subcutaneous administration. In kind it is functional. Conditions: sc. The procedure, abridged:
(§1)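 Female CD-1 mice (20 g), kept on 12 h light/12 h dark and fasted overnight, 10 per group. Drug or vehicle was given sc or orally 55 min before ip acetic acid (0.3 mL, 200 mM). Abdominal constrictions were counted over the 5 min starting 5 min after acid. Effect was taken as the drug/vehicle writhe ratio, and ED50 (dose halving writhes) came from a logistic fit with standard error.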
Background: An intraperitoneal irritant provokes the stretching counted in writhing tests.

Assay [5] deals with Cavia porcellus. The experiment in a line: Threshold dose required to cause increase in airway opening pressure […] of guinea pig after intravenous administration. In kind it is functional. In outline: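 Dunkin-Hartley guinea pigs (400-450 g, n = 4 per group) under urethane (2 g/kg), held at 37 °C. Carotid cannula for blood pressure, jugular cannula for iv drug. Tracheal cannula with ventilation at 60 strokes/min and 10 mL/kg tidal volume. Airway opening pressure was read by differential transducer on the tracheal side arm. Threshold iv dose raising Pao was recorded.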

Assay [6] deals with Mus musculus. Description: Compound tested for in vivo writhing antinociceptive assay in mouse after peroral administration. In kind it is functional. Conditions: po. The procedure, abridged: as §1

From ChEMBL document CHEMBL1129594 (J Med Chem, 1996) come the findings set out here.

Structures are written as SMILES. Some results are limits rather than exact numbers.

On to `COc1cc(C/N=C(\S)NCCc2ccc(C(C)(C)C)cc2)ccc1OCCN`, for which, on Vanilloid receptor, the EC50 (in general, the concentration needed to bring the measured effect to its halfway point) amounted to 710 nM. This counts as sub-micromolar.
On Vanilloid receptor, `COc1cc(C/N=C(\S)NCCc2ccc(Cl)cc2)ccc1OCCN(C)C` had an EC50 of 3520 nM.
Still for that read-out and setting: the result for `COc1cc(C/N=C(\S)NCCc2ccc(Cl)cc2Cl)ccc1O` reads 130 nM.
Same read-out and setting: the value for `COc1cc(CN/C(S)=N/C=C\c2ccc(Cl)cc2)ccc1O` was 41 nM; that for `COc1cc(C/N=C(\S)NCCc2ccc(Cl)cc2)ccc1OCC[N+](C)(C)C.O=C([O-])C(F)(F)F` was over 100000 nM.
On Vanilloid receptor, `CCOC(=O)NCCOc1ccc(C/N=C(\S)NCCc2ccc(Cl)cc2)cc1OC` registered an EC50 of 6140 nM.
On to `CCCCCCCC/C=C\CCCCCCCC(=O)NCc1ccc(OCCN)c(OC)c1`, for which the ED50 (in general, the dose at which the effect has come halfway, by size or by number of responders) in the assay on Mus musculus [1] amounted to 6.3 µmol/kg; in the assay with Mus musculus [2] it was 184 µmol/kg; with Mus musculus [4], 3.06 µmol/kg. Further, the Dose in the assay with Cavia porcellus [3] is over 0.1 µM/kg.
For `COc1cc(C/N=C(\S)NCCc2ccccc2)ccc1OCCN`, on Vanilloid receptor, the EC50 came to 2720 nM.
For `COc1cc(C/N=C(\S)NCCc2ccc(F)cc2)ccc1OCCN`, the EC50 on Vanilloid receptor was 2300 nM.
`COc1cc(CNC(=S)NCc2ccc(C(C)(C)C)cc2)ccc1O`: at Vanilloid receptor, the EC50 was found to be 510 nM.
In turn, `COc1cc(C/N=C(\S)NCCc2ccc(Cl)cc2)ccc1OCCNC(C)=O` had an EC50 on Vanilloid receptor of 5130 nM.
In turn, `COc1cc(C/N=C(\S)NCCc2ccc(Cl)cc2Cl)ccc1OCCN` returned an EC50 on Vanilloid receptor of 320 nM.
On the same count and under the same terms, the result for `COc1cc(CN/C(S)=N/C=C/c2ccc(Cl)cc2)ccc1O` reads 410 nM.
As to `COc1cc(C/N=C(\S)NCc2ccc(C(C)(C)C)cc2)ccc1OCCN`, the EC50 on Vanilloid receptor turned out to be 170 nM. The same compound yielded a Dose in the assay with Cavia porcellus [5] of 0.062 µM/kg. For the same compound, the ED50 in the assay on Mus musculus [6] amounted to 2.55 µmol/kg; with Mus musculus [1], 0.4 µmol/kg; in the assay on Mus musculus [2] it was 1.45 µmol/kg; in the assay with Mus musculus [4], 0.49 µmol/kg.
In the case of `COc1cc(C/N=C(\S)NCCc2ccc(Cl)cc2)ccc1OCCN1C(=O)c2ccccc2C1=O`, the EC50 at Vanilloid receptor worked out at 53000 nM. This counts as double-digit micromolar.
The same measure, in the same setting: the value for `COc1cc(C/N=C(\S)NCCc2ccccc2)ccc1O` was 480 nM.
The same measure, in the same setting: the value for `CNCCOc1ccc(C/N=C(\S)NCCc2ccc(Cl)cc2)cc1OC` was 7030 nM.
As for `COc1cc(C/N=C(\S)NCCc2ccc(Cl)cc2)ccc1OCCN`, the Dose in the assay with Cavia porcellus [5] worked out at 0.137 µM/kg. In addition, the ED50 was 11.4 µmol/kg in the assay on Mus musculus [6], 4.8 µmol/kg with Mus musculus [1], 22.9 µmol/kg in the assay with Mus musculus [2] and 3.32 µmol/kg with Mus musculus [4].
The compound `COc1cc(C/N=C(\S)NCCc2ccc(Cl)cc2)ccc1OCCNC(=O)OC(C)(C)C` returned an EC50 at Vanilloid receptor of 3000 nM.
Turning to `COc1cc(C/N=C(\S)NCCc2ccc(F)cc2)ccc1O`, the EC50 at Vanilloid receptor amounted to 130 nM. Compared with the last compound, the EC50 is about 23-fold lower.
Regarding `COc1cc(C/N=C(\S)NCCc2ccc(Cl)cc2)ccc1O`, the EC50 on Vanilloid receptor was 56 nM. For the same compound, the Dose in the assay with Cavia porcellus [5] is 0.025 µM/kg. Also, the values for the ED50 in the assay on Mus musculus [1], in the assay with Mus musculus [2] and in the assay with Mus musculus [4] were 11.8 µmol/kg, 370 µmol/kg and 10.1 µmol/kg, respectively.
In turn, `COc1cc(CNC(=O)CCCC/C=C/C(C)C)ccc1O` [CAPSAICIN] had a Dose in the assay on Cavia porcellus [5] of 0.018 µM/kg. Further, the ED50 with Mus musculus [1] came out at 10.3 µmol/kg; in the assay on Mus musculus [2] it was 962 µmol/kg; in the assay with Mus musculus [4], 5.72 µmol/kg.
`CCCCCCCC/C=C\CCCCCCCC(=O)NCc1ccc(O)c(OC)c1` [OLVANIL]: the ED50 in the assay with Mus musculus [1] is 11.3 µmol/kg; with Mus musculus [2], over 400 µmol/kg; in the assay on Mus musculus [4], 2.1 µmol/kg. In the assay on Cavia porcellus [3], this compound gave a Dose of over 0.1 µM/kg.
